The subject of one data set is SARS-CoV-2/NL/2020. The data set is described as follows: Plaque reduction assay. The note with it: for dose-dependent inhibitory activity: any of the tested SARS-CoV-2 strains, up to 50 μM. Format: cell-based. (In general: In a plaque reduction assay, fewer plaques than in the control indicate reduced infectivity or spread.)
For the next data set, the system named is MRC-5 cells. The data set is described as follows: MTT cell viability assay in MRC-5 cells. Format: cell-based, human. The note with it: in words. Put shortly: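 Human fibroblast MRC-5 cells exposed to test compound for 72 h; viability read by MTT (3-(4,5-dimethylthiazol-2-yl)-2,5-diphenyl tetrazolium bromide) assay. CC50 taken as the compound concentration that inhibits cell viability by 50%.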
Background: Tetrazolium dyes change colour on reduction, which living cells bring about.

The next data set concerns HCoV-229E. The experiment in a line: microbe, parasite or virus in culture. Format: cell-based. The note with it: Human coronavirus 229E, MRC5, read-out: EC50 (CI).
The test system of a further data set is CCoV. The note with it: dog, po, 1 mg/kg; cited from earlier work.
Data set [1] has as its system SARS-CoV-2. The note with it: virus yield reduction assay, 48 h, infected Vero E6 cells; cited from earlier work.
Data set [2] relates to human prostaglandin E synthase type 2 (PGES-2). The note with it: cited from earlier work.
In data set [3] the test system is SARS-CoV-2. The note with it: 4-day cytopathic effect protection assay, Vero E6 cells; cited from earlier work. For orientation: Damage to the host cells serves as the signal in cytopathic effect assays.

Like-named read-outs stand apart in the source and are kept apart here.

For `COc1ccc2c(c1)c(CC(=O)NCCCCC(=O)N[C@H](C(=O)N1C[C@H](O)C[C@H]1C(=O)N[C@@H](C)c1ccc(-c3scnc3C)cc1)C(C)(C)C)c(C)n2C(=O)c1ccc(Cl)cc1` [Compound 2, (2S,4R)-1-((S)-2-(5-(2-(1-(4-chlorobenzoyl)-5-methoxy-2-methyl-1H-indol-3-yl)acetamido)pentanamido)-3,3-dimethylbutanoyl)-4-hydroxy-N-((S)-1-(4-(4-methylthiazol-5-yl)phenyl)ethyl)pyrrolidine-2-carboxamide], the dose-dependent inhibitory activity result in the data set on SARS-CoV-2/NL/2020 is on record as “did not show dose-dependent inhibitory activity”.

As for `COc1ccc2c(c1)c(CC(=O)NCCCCCCC(=O)N[C@H](C(=O)N1C[C@H](O)C[C@H]1C(=O)N[C@@H](C)c1ccc(-c3scnc3C)cc1)C(C)(C)C)c(C)n2C(=O)c1ccc(Cl)cc1` [Compound 3, (2S,4R)-1-((S)-2-(7-(2-(1-(4-chlorobenzoyl)-5-methoxy-2-methyl-1H-indol-3-yl)acetamido)heptanamido)-3,3-dimethylbutanoyl)-4-hydroxy-N-((S)-1-(4-(4-methylthiazol-5-yl)phenyl)ethyl)pyrrolidine-2-carboxamide], in the data set on MRC-5 cells, the cytotoxicity entry is listed as “did not show significant cytotoxicity”.

Regarding `COc1ccc2c(c1)c(CC(=O)NCCOCCOCC(=O)N[C@H](C(=O)N1C[C@H](O)C[C@H]1C(=O)N[C@@H](C)c1ccc(-c3scnc3C)cc1)C(C)(C)C)c(C)n2C(=O)c1ccc(Cl)cc1` [Compound 4, (2S,4R)-1-((S)-2-(tert-butyl)-14-(1-(4-chlorobenzoyl)-5-methoxy-2-methyl-1H-indol-3-yl)-4,13-dioxo-6,9-dioxa-3,12-diazatetradecanoyl)-4-hydroxy-N-((S)-1-(4-(4-methylthiazol-5-yl)phenyl)ethyl)pyrrolidine-2-carboxamide], the dose-dependent inhibitory activity result in the data set on SARS-CoV-2/NL/2020 is recorded as “did not show dose-dependent inhibitory activity”. Besides, the “activity in PRA” value with SARS-CoV-2/NL/2020 (in words) is reported as “not active”.

By EC50 is commonly meant the concentration needed to bring the measured effect to its halfway point. In the case of `COc1ccc2c(c1)c(CC(=O)NCCN1CCN(C(=O)CCC(=O)N[C@H](C(=O)N3C[C@H](O)C[C@H]3C(=O)N[C@@H](C)c3ccc(-c4scnc4C)cc3)C(C)(C)C)CC1)c(C)n2C(=O)c1ccc(Cl)cc1` [Compound 5, (2S,4R)-1-((S)-2-(4-(4-(2-(2-(1-(4-chlorobenzoyl)-5-methoxy-2-methyl-1H-indol-3-yl)acetamido)ethyl)piperazin-1-yl)-4-oxobutanamido)-3,3-dimethylbutanoyl)-4-hydroxy-N-((S)-1-(4-(4-methylthiazol-5-yl)phenyl)ethyl)pyrrolidine-2-carboxamide], the EC50 in the data set with HCoV-229E amounted to 3.4 µM. Further, in the data set on MRC-5 cells, the cytotoxicity result was “did not show significant cytotoxicity”.

For the compound `COc1ccc2c(c1)c(CC(=O)O)c(C)n2C(=O)c1ccc(Cl)cc1` [INM, Indomethacin], in the data set on CCoV, the “in vivo antiviral efficacy” value is “in vivo antiviral efficacy”. The EC50 is 100 µM in the data set with SARS-CoV-2 [1] and above 400 µM in the data set with SARS-CoV-2 [3]. The PGES-2 inhibition entry in data set [2] was “low nanomolar range”.

The record behind these values is PMC8416298 (European Journal of Medicinal Chemistry, 2021).
